Screening data as filed in PubChem.
ASAP1 inh: inhibitors of human ASAP1 ArfGAP activity, primary screen, biochemical, fluorescence polarization. ASAP1-stimulated ARF1 GTP hydrolysis, GDP FP detection. Arf-GAP with SH3 domain, ANK repeat and PH domain-containing protein 1 (Homo sapiens), …. inhibition, % at 16.5 µM. hit rate 0.19% among 360,000; in the data active = inhibition above about 25%;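 note: 0% = vehicle with enzyme and substrate and 100% = no enzyme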
Target sequence (Q9ULH1 325-724 limits assumed): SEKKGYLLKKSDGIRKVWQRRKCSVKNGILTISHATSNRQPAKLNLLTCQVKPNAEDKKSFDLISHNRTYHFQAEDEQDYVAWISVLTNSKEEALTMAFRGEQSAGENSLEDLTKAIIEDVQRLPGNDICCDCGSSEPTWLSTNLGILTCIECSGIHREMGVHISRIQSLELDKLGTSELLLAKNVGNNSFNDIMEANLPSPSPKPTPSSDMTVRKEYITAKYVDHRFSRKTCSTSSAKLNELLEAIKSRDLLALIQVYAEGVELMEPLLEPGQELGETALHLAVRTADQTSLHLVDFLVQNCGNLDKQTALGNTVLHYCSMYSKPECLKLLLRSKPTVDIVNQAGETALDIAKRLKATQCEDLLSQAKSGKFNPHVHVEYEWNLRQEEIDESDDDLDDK
bovine MsrA act: bovine MsrA enzyme activators, primary screen, biochemical, absorbance, HTS. Methionine sulfoxide reductase A (Bos taurus). purified bovine MsrA, absorbance read-out. activation, % at 10.6 µM. hit rate 0.3% among 360,000; in the data active = activation above about 7.5%;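 note: 0% = vehicle and 100% = reference activator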
MsrA inhibitor: bovine MsrA enzyme inhibitors, primary screen, biochemical, absorbance, HTS | purified bovine MsrA, absorbance read-out | inhibition, % at 15.5 µM | hit rate 0.75% among 360,000 | AID 651718, 2012; in the data active = inhibition above about 4.5%;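 note: 0% = vehicle wells with enzyme and 100% = reference inhibitor wells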
ARFGAP1 inhibitor: inhibitors of rat ARFGAP1 GAP activity, primary screen, biochemical, fluorescence polarization, GDP tracer | ADP-ribosylation factor GTPase-activating protein 1 (Rattus norvegicus), Q62848 | Arfgap1-stimulated ARF1 GTP hydrolysis, GDP FP detection | inhibition, % at 16.5 µM | hit rate 0.26% among 360,000 | AID 651572, 2012;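 active = inhibition above a per-plate limit, mean inhibition of low control wells plus 3 SD, cut at about 25% in these data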;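 note: 0% = DMSO wells with enzyme and 100% = wells lacking Arfgap1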
Target sequence (Q62848 1-136 limits assumed): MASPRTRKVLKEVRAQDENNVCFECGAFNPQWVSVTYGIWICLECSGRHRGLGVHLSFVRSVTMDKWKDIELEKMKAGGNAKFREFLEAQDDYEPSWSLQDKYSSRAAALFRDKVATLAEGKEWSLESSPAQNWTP
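Assay system: Rat Arfgap1 GAP domain (His6, aa 1-136), purified enzyme | Buffer or medium: HEPES 25 mM pH 7.5, NaCl 150 mM, MgCl2, DTT | Schedule: GTP hydrolysis reaction 2 h at 25 °C | Signal: FP of antibody-bound GDP Alexa 633 tracer, ex 620/em 688 nm | Measure: Percent inhibition of Arfgap1-stimulated GTP hydrolysis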
MsrA act confirm: bovine MsrA activators, retest, confirmation, biochemical, absorbance, HTS | shares compounds with bovine MsrA act | activation, % at 10.6 µM | purified bovine MsrA, absorbance read-out | AID 602270, 2012 | hit rate 12% among 1,000; in the data active = activation above about 4%;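 note: enzyme coupled to thioredoxin and thioredoxin reductase with NADPH; 0% = vehicle wells and 100% = reference activator wells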
An asterisk follows results filed as active; . = not tested or not shown; ! = a repeat was not active. In the library only some 1.4% were active in any assay of this set; here they are far more common.

SMILES	ASAP1 inh	bovine MsrA act	MsrA inhibitor	ARFGAP1 inhibitor	MsrA act confirm
NC(=S)Nc1ccc2c(c1)OCO2	-9	15*	-1	6	-3
CCCCOC(=O)Nc1ccccc1C(=O)N1CCCC1	8	15*	1	14	0
CC(=O)Nc1ccc(S(=O)(=O)NC2=C(N3CCN(Cc4ccccc4)CC3)C(=O)c3ccccc3C2=O)cc1	-4	8.1*!	1	1	1
Cc1cc(C)cc(N(CC(=O)Nc2ccccc2C(=O)N2CCOCC2)S(C)(=O)=O)c1	6	9.2*	-1	0	-2
COc1cc(/C=N/NC(=O)c2nc(C)cc(C)n2)ccc1O	11	-5	5	7	.
O=C(NCCc1cccnc1)C1CCC(=O)N(Cc2ccc(Cl)cc2)C1 (configuration not stated)	-3	-2	1	-8	.
CCCC(=O)N1CCC1(C)C(=O)NS(=O)(=O)c1cccc(C)c1 (configuration not stated)	-6	-2	-1	-11	.
CCC(=O)N(CC(=O)Nc1sc(C)c(C)c1C(N)=O)C1CCCCC1	-2	-2	0	12	.
COc1cc(/C=C(\CC(=O)O)c2nc3ccccc3s2)cc(OC)c1O	15	-5	4	-7	.
CCn1c(C)c(C)c2cc(C(=O)NC3CCCCCC3)ccc21	-2	-4	1	-6	.
COC(=O)c1sccc1NC(=O)CSc1ccccc1NS(=O)(=O)c1ccccc1Cl	-11	8.3*	1	-5	-5
COc1cc(OC)cc(C(=O)NC2CCN(CC(=O)Nc3cccc4ccccc34)CC2)c1	-8	8.9*	1	-10	-1
Cc1nonc1C(=O)N/N=C/c1cc2c(cc1Br)OCO2	-7	-12	0	1	.
CCN(CC)c1ccc(C(=O)O)cc1	6	-4	-1	-7	.
O=C(CN1CCCC1=O)NC1C2CC3CC(C2)CC1C3 (configuration not stated)	8	-5	2	0	.
CN(C)C(CNc1ccc(C(F)(F)F)cc1[N+](=O)[O-])c1ccccc1 (configuration not stated)	-1	-2	-1	3	.
Cc1c(C(=O)N2CCCC2)sc(NC(=O)c2ccccc2)c1C#N	-1	-3	4.6*	0	.
O=C(N/N=C/c1ccc(O)cc1)c1cc(-c2ccc3c(c2)OCO3)n[nH]1	25	-6	2	26*	.
O=[N+]([O-])c1ccc(-c2cn3c(n2)CCC3)cc1	-1	-11	0	15	.
Fc1ccc(C(c2ccc(F)cc2)N2CCN(C/C=C/c3ccccc3)CC2)cc1	-8	8.4*	-1	12	-2
Cc1nn(C)c(C)c1/C=C/C(=O)O	-2	-5	-1	-3	.
COc1ccc(CCC(=O)Nc2c(-c3ccc(N(C)C)cc3)[nH][nH]c2=O)cc1	49*	2	2	-3	.
CCOC(=O)N1CCN(CC(=O)c2ccc(O)c(C)c2O)CC1	-5	-3	2	4	.
COc1cccc2c(=O)cc(C)n(CC(=O)Nc3ccc(C)c(C)c3)c12	3	9.4*	0	-12	0
COc1ccc(/C=N/Nc2nnc(C)n2N)cc1OC(C)=O	1	12*	1	13	-2
SMILES	ASAP1 inh	bovine MsrA act	MsrA inhibitor	ARFGAP1 inhibitor	MsrA act confirm
O=C1C=C(Nc2ccccc2O)c2ccccc2C1=O	3	9.3*	2	-4	6.1*
CC1(C)CC(=O)C2=C(C1)N(Cc1ccco1)C(=O)C2(NC(=O)c1cccnc1)C(F)(F)F (configuration not stated)	0	8.2*	0	-1	-2
CN1CCN(c2ncnc3c2ncn3[C@H]2CN(Cc3ccc(-c4ccccc4)cc3)C[C@@H](CO)O2)CC1	3	-2	0	12	.
Cc1ccc(OCc2nnc(SCC(=O)Nc3sc(C)c(C)c3C#N)n2C)cc1	-4	-6	-1	15	.
O=C(Cn1ncc2c1-c1ccccc1OC2)N(Cc1ccco1)C1CCCCC1	5	7.7*	-1	6	-1
O=C(Nc1ccccc1)Nc1ccccn1	5	-2	-1	-4	.
O=C1C(O)=CC(=C(c2ccccc2)c2ccccc2)c2ccccc21	3	9.8*	0	-3	2
COc1ccc(C(=O)NNC(=O)CCn2nnc(-c3ccc(C)cc3)n2)cc1OC	-3	-3	0	7	.
CC(C)CNC(=O)CSc1ccc(S(=O)(=O)N2CCN(C)CC2)cn1	-23	0	3	-12	.
COc1cc(NC(=O)c2cccs2)c(C(=O)OCC(=O)NC(=O)NCc2ccccc2)cc1OC	16	7.9*	2	7	-3
COc1ccc(C)cc1S(=O)(=O)Nc1cccc(SC)c1	-2	8.8*	0	5	-2
COc1cccc(/C=N/NC(=O)c2cnccn2)c1	-6	-8	0	11	.
Cc1ccc(C(=O)OC(C)C(=O)c2cc(C)c(C)cc2C)o1 (configuration not stated)	.	-3	.	.	.
NC(=O)c1ccc(NC(=O)COC(=O)c2ccc(Br)c(S(=O)(=O)N3CCOCC3)c2)cc1	10	-10	-1	2	.
OCC1OCOC2C(CO)OCOC12 (configuration not stated)	-2	-8	-1	-4	.
CC(=O)c1sc(Nc2cccc3ccccc23)nc1C	4	-5	3	14	.
Cc1cc(-n2c(C)cc(C(=O)CSc3ccccn3)c2C)no1	-5	-3	2	-9	.
CC(=O)c1ccc(N2CCN(C(=O)C3CCN(S(=O)(=O)c4cccs4)CC3)CC2)cc1	10	-5	4.6*	-1	.
COc1ccc([C@H]2CC(=O)C=C(/C=C/c3ccccc3)C2)cc1OC	13	0	4.6*	3	.
CCOc1ccc(-c2nnc(-c3cccnc3)o2)cc1OCC	-2	9.2*	2	1	1
Cc1cc(C(=O)OCC(=O)Nc2ccccc2Br)c(C)o1	7	1	0	-4	.
Cc1cc(NC(=O)CCCC(=O)OCC(F)(F)C(F)F)cc(C)c1C(=O)O	8	8.3*	-1	11	-3
CCOC(=O)NC1(C(F)(F)F)C(=O)N(Cc2ccccc2)C2=C1C(=O)CC(C)(C)C2 (configuration not stated)	-9	12*	1	10	-1
C=C1CCC[C@]2(C)C[C@H]3OC(=O)C(CNCCN(CC)CC)[C@H]3CC12 (some centres not stated)	2	8.4*	-1	5	-1
